Results on eight molecules are retold here after PMC3553949 (Nucleic Acids Research, 2012).

The subject of experiment [1] is EGFP-EZH2. The class given is cell-based, mouse. Conditions: 100 µM roscovitine, 2 h preincubation, HEK293T cells. In outline:
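HEK293T cells were transfected (Jetprime) with EGFP-tagged mouse EZH2, then preincubated with the CDK inhibitor roscovitine before lysis. EGFP-EZH2 was probed by immunoblot with a rabbit antibody raised against the Thr416-phosphorylated peptide (residues 410–421) coupled to KLH. The antibody was affinity-purified on non-phospho and phospho-peptide–BSA columns. Detection was by ECL imaging.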

Experiment [2] has as its target NIPP1 FHA domain (Homo sapiens, UniProt Q12972). Kind of experiment: NMR titration. The class given is binding. In short, it runs like this:
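¹⁵N-labelled NIPP1 FHA domain was expressed in E. coli grown in M9 with ¹⁵NH₄Cl, His₆-MBP tag removed by TEV, and purified by size exclusion. The domain (0.1 mM) in 20 mM BisTris pH 6.3, 50 mM NaCl, 5 mM DTT was titrated with increasing mouse EZH2 dodecapeptide concentrations at 298 K (500 MHz, 2D ¹H,¹⁵N HSQC). Kd came from nonlinear fitting of CSP versus peptide concentration.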

In experiment [3] the test system is EZH2-FHA interaction (EGFP-EZH2 / GST-FHA of NIPP1). Kind of experiment: Competition GST pull-down of EGFP-EZH2 with EZH2 dodecapeptides. The class given is binding. Conditions: 1 mM of the indicated EZH2 dodecapeptides.
Experiment [4] has as its system PP1. Kind of experiment: PP1 associated with immunoprecipitated EGFP-EZH2. The class given is binding. Conditions: HEK293T cell lysates, immunoblot. In outline:
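EGFP-EZH2 (wild-type or TP5 mutant; EGFP-βgal control) was transiently expressed in HEK293T cells and immunoprecipitated from lysates. Lysis buffers contained 20 mM NaF, 5 µM leupeptin, 0.5 mM PMSF and 0.5 mM benzamidine. Co-precipitated PP1 was detected by immunoblotting with ECL.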

The subject of experiment [5] is EED, SUZ12 and RbAp48. Kind of experiment: PRC2 components in immunoprecipitated EGFP-EZH2 complexes. The class given is binding. As to conditions: immunoblot, Supplementary Figure S5. On the technique in general: Immunoblotting shows a protein as a band on a membrane.
Experiment [6] has as its system EGFP-EZH2. As to the kind of experiment: In vitro phosphorylation of EGFP-EZH2 by cyclinA/CDK2. As to conditions: autoradiography, γ32P-ATP, cyclinA/CDK2, 60 min, 30°C. The class given is biochemical, mouse. In outline:
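Purified EGFP-tagged mouse EZH2 was incubated 60 min at 30°C with recombinant cyclinA/CDK2 (bacterially expressed). Buffer: 20 mM Tris/HCl pH 7.5, 2 mM DTT, 0.1 mg/ml BSA, 2 mM MgAc, 100 µM ATP, with or without γ³²P-ATP.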

Experiment [7] relates to endogenous NIPP1. Kind of experiment: Co-immunoprecipitation of EZH2 fusions with endogenous NIPP1. The class given is binding. As to conditions: HEK293T cell lysates.
Experiment [8] relates to NIPP1-FHA domain. Kind of experiment: GST pull-down of EGFP-EZH2 TP mutants with GST-FHA. The class given is binding. Conditions: Thr to Ala mutants, n = 4. In outline: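 Mouse EZH2 Thr→Ala mutants were made by site-directed mutagenesis in an EGFP-IRES-puro vector and transfected with Jetprime. Lysis buffers contained NaF, leupeptin, PMSF and benzamidine.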
Experiment [9] concerns EGFP-EZH2. Kind of experiment: Phosphorylation status of EGFP-EZH2 TP mutants in cells. As to conditions: EGFP-EZH2 mutant from cells, immunoblot. The class given is cell-based, mouse. In outline: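 EGFP-tagged mouse EZH2 variants (EGFP alone as control) were expressed in cells and isolated by EGFP trap. Elution used 0.2 M glycine pH 2.5 for 90 s, immediately neutralised with 1 M Tris pH 10.8. Eluates were immunoblotted with a pan-phospho-Thr-Pro antibody and an affinity-purified phospho-Thr416 (pTP5) antibody. Blots were visualised by ECL and quantified by densitometry.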

The target of experiment [10] is NIPP1 FHA domain (15N-labelled, for NMR). As to the kind of experiment: NMR titration.
Experiment [11] has as its system EZH2, EED and SUZ12. As to the kind of experiment: EGFP trap of EGFP-NIPP1 and co-precipitation of core PRC2 components. The class given is binding. As to conditions: EGFP-NIPP1 WT or FHAm, HEK293T cell lysates. In outline:
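EGFP-NIPP1 is expressed in HEK293T cells by plasmid transfection (Jetprime) and captured by EGFP trap from lysates. Lysis buffer contains 20 mM NaF, 5 µM leupeptin, 0.5 mM PMSF and 0.5 mM benzamidine. Co-precipitated proteins are detected by immunoblotting, using anti-EZH2 (AC-22), an in-house rabbit anti-EED raised against His-EED, and anti-SUZ12 (3C1.2).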

In experiment [12] the test system is EGFP-EZH2. As to the kind of experiment: In vitro dephosphorylation of EGFP-EZH2 by PP1. The class given is biochemical, mouse. In outline:
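Mouse EGFP-EZH2 is expressed in HEK293T cells and isolated by immunoprecipitation or EGFP trap. It is incubated 30 min at 30°C in 50 mM Tris/HCl pH 7.5, 1 mM DTT, 0.1 mg/ml BSA with one of: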

Entries after “also recorded” stand apart in the source; their conditions may differ. Non-standard residues stand in square brackets, D forms with d. No end group written: not given here. pT = C[C@@H](OP(=O)(O)O)[C@H](N)C(=O)O

As to `CC[C@H](CO)Nc1nc(NCc2ccccc2)c2ncn(C(C)C)c2n1` [roscovitine], in [1], the “binding of EGFP-EZH2 to GST-FHA” value is “abolished” and the “detection of EGFP-EZH2 by pTP5 antibody” value is given as “not detected”.
As to ANSRCQ(p)TPIKMK [pTP5], the saturation of binding entry in experiment [2] (10-fold molar excess of the peptide) was “Saturation was not achieved even after a 10-fold molar excess of the peptide”. In experiment [2] (summary in Discussion), the “binding of purified FHA domain to EZH2-derived dodecapeptide” value is “interacts rather poorly”. Also, the “EZH2-FHA interaction in presence of peptide” value in [3] is on record as “decreased EZH2-FHA interaction”.
For the molecule “EZH2-WT: EGFP- or Dam-tagged wild-type mouse EZH2”, the “associated PP1” value in experiment [4] is “contained the same amount of PP1”. For the same molecule, in experiment [5], the “abundance of EED, SUZ12 and RbAp48 in complex” value is on record as “equally abundant”.
On to “EZH2-mTP5: EZH2 with Thr416 (TP5) mutated to Ala”, for which the “associated PP1” value in [4] is on record as “contained the same amount of PP1”. The “in vitro phosphorylation of EZH2 by CDK2” value in [6] is “moderately reduced”. Besides, the “co-immunoprecipitation with endogenous NIPP1” value in experiment [7] is given as “no longer co-immunoprecipitated with endogenous NIPP1”. Further, in experiment [8], the “binding of EZH2 TP mutant to GST-FHA” value was “complete loss of binding”. Further, the pTP5 signal result in experiment [9] is “not detected”. Also, in [5], the “abundance of EED, SUZ12 and RbAp48 in complex” value was “equally abundant”.
For orientation: Kd means the constant that tells how readily two partners part at equilibrium. ANSRCQ[pT]PIKMK [EZH2 410-421 peptide, phosphorylated at Thr416 (pTP5)] registered a Kd in experiment [10] of 1900 µM.

B1: EGFP-NIPP1: ectopically expressed EGFP-NIPP1 wild-type (protein)
chain: MAAAANSGSSLPLFDCPTWAGKPPPGLHLDVVKGDKLIEKLIIDEKKYYLFGRNPDLCDFTIDHQSCSRVHAALVYHKHLKRVFLIDLNSTHGTFLGHIRLEPHKPQQIPIDSTVSFGASTRAYTLREKPQTLPSAVKGDEKMGGEDDELKGLLGLPEEETELDNLTEFNTAHNKRISTLTIEEGNLDIQRPKRKRKNSRVTFSEDDEIINPEDVDPSVGRFRNMVQTAVVPVKKKRVEGPGSLGLEESGSRRMQNFAFSGGLYGGLPPTHSEAGSQPHGIHGTALIGGLPMPYPNLAPDVDLTPVVPSAVNMNPAPNPAVYNPEAVNEPKKKKYAKEAWPGKKPTPSLLI
modifications: left off: EGFP, end not stated, kept
As for B1, in experiment [11], the “co-precipitation of PRC2 components” value was “Both EZH2 and EED co-precipitated; also recorded: SUZ12, which interacts directly with EZH2 but not with EED ([19]), only co-precipitated with the WT NIPP1 fusion”.

B2: FHA mutant: EGFP-NIPP1 with mutated FHA domain (protein)
chain: MAAAANSGSSLPLFDCPTWAGKPPPGLHLDVVKGDKLIEKLIIDEKKYYLFGRNPDLCDFTIDHQSCAAAAAALVYHKHLKRVFLIDLNSTHGTFLGHIRLEPHKPQQIPIDSTVSFGASTRAYTLREKPQTLPSAVKGDEKMGGEDDELKGLLGLPEEETELDNLTEFNTAHNKRISTLTIEEGNLDIQRPKRKRKNSRVTFSEDDEIINPEDVDPSVGRFRNMVQTAVVPVKKKRVEGPGSLGLEESGSRRMQNFAFSGGLYGGLPPTHSEAGSQPHGIHGTALIGGLPMPYPNLAPDVDLTPVVPSAVNMNPAPNPAVYNPEAVNEPKKKKYAKEAWPGKKPTPSLLI
modifications: left off: EGFP, end not stated, kept
B2: in [11], the “co-precipitation of PRC2 components” value is “only EED co-sedimented”.

B3: NIPP1: recombinant His-NIPP1, or immunoprecipitated EGFP-NIPP1/PP1 complex (protein, UniProt Q12972 1-351, looked up)
Nuclear inhibitor of protein …: MAAAANSGSSLPLFDCPTWAGKPPPGLHLDVVKGDKLIEKLIIDEKKYYLFGRNPDLCDFTIDHQSCSRVHAALVYHKHLKRVFLIDLNSTHGTFLGHIRLEPHKPQQIPIDSTVSFGASTRAYTLREKPQTLPSAVKGDEKMGGEDDELKGLLGLPEEETELDNLTEFNTAHNKRISTLTIEEGNLDIQRPKRKRKNSRVTFSEDDEIINPEDVDPSVGRFRNMVQTAVVPVKKKRVEGPGSLGLEESGSRRMQNFAFSGGLYGGLPPTHSEAGSQPHGIHGTALIGGLPMPYPNLAPDVDLTPVVPSAVNMNPAPNPAVYNPEAVNEPKKKKYAKEAWPGKKPTPSLLI
modifications: His tag
Regarding B3, the “effect on PP1-mediated dephosphorylation of EGFP-EZH2” value in [12] (500 nM PP1, recombinant His-NIPP1 4.5 µM to 55 nM) was “abolished”. Besides, the “dephosphorylation of EGFP-EZH2 by immunoprecipitated NIPP1/PP1” value in experiment [12] (after pretreatment with trypsin) is on record as “the immunoprecipitate dephosphorylated EGFP-EZH2”; in experiment [12] (without trypsin pretreatment, co-precipitated PP1 present) it was “not dephosphorylated”.
